In ChEMBL document CHEMBL1821718, “Curcumin recognizes a unique binding site of tubulin” (J Med Chem, 2011):
One block for each compound: values may come before it. Activity calls are given as the source filed them. No cut-off for these calls is given here.

What was measured:
[1] = species on record: Capra hircus; assay: Binding affinity to goat brain tubulin by isothermal titration calorimetry
[2] = Inhibition of goat brain tubulin polymerization assessed as turbidity by UV spectrophotometry; set-up: species or system Capra hircus
Method in brief: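 Goat brain tubulin in PEM buffer (50 mM PIPES pH 7, 1 mM EGTA, 0.5 mM MgCl2) with 1 mM GTP. Assembly initiated with 10% DMSO at 37 °C and turbidity followed at 360 nm. Half-maximal inhibition taken as the concentration reducing polymer mass by 50%; run in triplicate, at least two repetitions.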

[3] = system: A549; assay: Antiproliferative activity against human A549 cells assessed as loss of cell viability after 48 hrs by MTT assay; format: functional, cell-based; conditions: A549, 48 h
Method in brief: (§1)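 Cells seeded at 1 × 10^4 per well in DMEM with 10% FBS, 1 mM L-glutamine and antibiotics at 37 °C, 5% CO2. Exposed to 0–50 μM compound for 48 h. MTT (2 mg/mL in PBS) added until purple precipitate formed; absorbance read at 570 nm against 650 nm reference. Mean ± SEM, n = 4; IC50 taken from concentration-response.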

[4] = system: HeLa; assay: Induction of cell cycle arrest in human HeLa cells assessed as accumulation in G2/M phase at 5 uM after 24 hrs by flow cytometry; format: functional, cell-based
[5] = system: MCF7; assay: Cell cycle arrest in nocodazole pre-treated human MCF7 cells; format: functional, cell-based
[6] = system: HeLa; assay: Cell cycle arrest in nocodazole pre-treated human HeLa cells at 5 uM assessed as accumulation in G2/M phase after 8 hrs by flow cytometry; format: functional
Method in brief: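 HeLa cells at 1 × 10^6 cells/mL held 20 h in nocodazole (2 μM in methods; 1.5 μM in text), washed, then given fresh medium with 5 μM compound for 8 h. Fixed in ice-cold methanol, treated 4 h at 37 °C with 1 mg/mL RNase A, stained with PI. G2/M fraction measured by FACS.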

[7] = system: A549; assay: Induction of apoptosis in human A549 cells assessed as apoptotic cells at 5 uM after 48 hrs by FITC-conjugated annexin-V/PI assay; format: functional
Method in brief: (§2)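 About 1 × 10^6 A549 or HeLa cells treated with 0–5 μM compound for 48 h. Stained 15 min at room temperature in the dark with FITC-annexin V (1 μg/mL) and PI (0.5 μg/mL) in Ca2+-enriched binding buffer. Annexin-V-positive fraction quantified by flow cytometry.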

[8] = system: HeLa; assay: Induction of apoptosis in human HeLa cells assessed as apoptotic cells at 5 uM after 48 hrs by FITC-conjugated annexin-V/PI assay; format: functional; method in brief: as §2
[9] = system: A549; assay: Induction of apoptosis in human A549 cells assessed as abnormality in nuclear DNA at 5 uM by DAPI staining technique; format: functional, cell-based
[10] = system: HeLa; assay: Induction of apoptosis in human HeLa cells assessed as abnormality in nuclear DNA at 5 uM by DAPI staining technique; format: functional, cell-based
[11] = system: A549; assay: Disruption of human A549 cell morphology at 2.5 to 5 uM after 24 hrs by phase contrast microscopy; format: functional, cell-based
Method in brief: (§3)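 A549 and HeLa cells grown in DMEM with 10% FBS at 37 °C, 5% CO2, exposed to 2.5 or 5 μM compound for 24 h. Morphology of control and treated cells recorded by inverted phase-contrast microscopy.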

[12] = system: HeLa; assay: Disruption of human HeLa cell morphology at 2.5 to 5 uM after 24 hrs by phase contrast microscopy; format: functional, cell-based; method in brief: as §3
[13] = system: A549; assay: Disruption of interphase microtubule network in human A549 cells at 2.5 uM after 24 hrs by confocal microscopy; format: functional, cell-based
Method in brief: (§4)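 A549 or HeLa cells at 10^6 cells/mL exposed to 0–2.5 μM compound for 24 h. PBS-washed, fixed in 2% paraformaldehyde, permeabilized 1 h (0.1% Na citrate, 0.1% Triton), blocked in 5% BSA. Stained with mouse anti-α-tubulin (1:200) then rhodamine anti-mouse IgG (1:150) plus DAPI 1 μg/mL. Interphase network imaged by confocal microscopy; n = 3.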

[14] = system: HeLa; assay: Disruption of interphase microtubule network in human HeLa cells at 2.5 uM after 24 hrs by confocal microscopy; format: functional, cell-based; method in brief: as §4
[15] = system: A549; assay: Perturbation of spindle microtubule and chromosomal organization in human A549 cells at 2.5 uM after 24 hrs by immunofluorescence method; format: functional, cell-based
Method in brief: (§5)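 Cells exposed to 0–2.5 μM compound for 24 h, fixed in 2% paraformaldehyde, permeabilized, blocked with 5% BSA. Spindles stained with anti-α-tubulin (1:200) and rhodamine secondary (1:150); chromosomes stained with DAPI (1 μg/mL). Bipolar spindle and metaphase-plate alignment scored by confocal microscopy; three experiments.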

[16] = system: HeLa; assay: Perturbation of spindle microtubule and chromosomal organization in human HeLa cells at 2.5 uM after 24 hrs by immunofluorescence method; format: functional, cell-based; method in brief: as §5
[17] = Binding affinity to goat brain tubulin by spectrofluorimetry
[18] = system: HeLa (Homo sapiens); assay: Induction of cell cycle arrest in human HeLa cells assessed as accumulation in G2/M phase at 5 uM after 24 hrs by flow cytometry
[19] = system: HeLa; assay: Antiproliferative activity against human HeLa cells assessed as loss of cell viability after 48 hrs by MTT assay; format: functional, cell-based; method in brief: as §1
[20] = system: A549; assay: Disruption of interphase microtubule network in human A549 cells after 24 hrs by confocal microscopy; format: functional, cell-based; method in brief: as §4
[21] = system: HeLa; assay: Disruption of interphase microtubule network in human HeLa cells after 24 hrs by confocal microscopy; format: functional, cell-based; method in brief: as §4

Activity [1]: inactive
SMILES: O=C(O)/C=C/c1ccccc1

IC50 [2]: 36 µM
SMILES: COc1cc(/C=C/c2cc(/C=C/c3ccc(O)c(OC)c3)n(-c3cccc([N+](=O)[O-])c3)n2)ccc1O

IC50 [2]: 26 µM
SMILES: COc1cc(/C=C/c2cc(/C=C/c3ccc(O)c(OC)c3)on2)ccc1O

IC50 [2]: 20 µM
IC50 [3]: 17 µM
Ka [17]: 5.01 ×10⁵ /M
SMILES: COc1cc(/C=C/C(=O)CC(=O)/C=C/c2ccc(O)c(OC)c2)ccc1O [CURCUMIN]
Activity [4]: inactive
Activity [5]: Active
Activity [6]: 18%
Activity [7]: 16%
Activity [8]: 8%
Activity [9]: inactive
Activity [10]: inactive
Activity [11]: inactive
Activity [12]: inactive
Activity [13]: inactive
Activity [14]: inactive
Activity [15]: inactive
Activity [16]: inactive
Activity [18]: inactive

IC50 [2]: 38 µM
SMILES: COc1ccc(-n2nc(/C=C/c3ccc(O)c(OC)c3)cc2/C=C/c2ccc(O)c(OC)c2)cc1

IC50 [2]: 34 µM
SMILES: COc1cc(/C=C/c2cc(/C=C/c3ccc(O)c(OC)c3)n(-c3ccc(F)cc3)n2)ccc1O

IC50 [2]: 16 µM
IC50 [19]: 6 µM
IC50 [3]: 7 µM
Ka [17]: 2.5 ×10⁶ /M
SMILES: COc1cc(C=C(C(=O)/C=C/c2ccc(O)c(OC)c2)C(=O)/C=C/c2ccc(O)c(OC)c2)ccc1O
Activity [4]: inactive
Activity [6]: 35%
Activity [7]: 45%
Activity [8]: 38%
Activity [9]: Active
Activity [10]: Active
Activity [11]: Active
Activity [12]: Active
Activity [13]: Active
Activity [14]: Active
Activity [15]: Active
Activity [16]: Active
Activity [20]: Dose-dependent effect
Activity [21]: Dose-dependent effect

IC50 [2]: 23 µM
SMILES: COc1cc(/C=C/c2cc(/C=C/c3ccc(O)c(OC)c3)[nH]n2)ccc1O [CURCUMIN PYRAZOLE]

Activity [1]: inactive
SMILES: O=C(O)/C=C/c1ccc(O)c(O)c1

Activity [1]: inactive
SMILES: COc1ccc(/C=C/C(=O)O)cc1OC

Activity [1]: inactive
SMILES: O=C(O)/C=C/c1ccccc1O

Activity [1]: inactive
SMILES: O=C(O)/C=C/c1ccc(O)cc1O

IC50 [2]: 60 µM
SMILES: COc1cc(/C=C/C(=O)CC(=O)/C=C/c2ccc(OC(C)=O)c(OC)c2)ccc1OC(C)=O
